Assay results as given in paper PMC6422158 (Clinical cancer research : an official journal of the …, 2018).

What was measured:
in vitro = in vitro ADME; conditions: human, plasma
advanced cancer = test: Tumor response per RECIST 1.1, all patients on therapy; type: in vivo, human; conditions: 84 patients on therapy
Summary of the method: (§1)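 Response was assessed by RECIST 1.1 plus investigator assessment. Best response required two CR determinations (or two PR-or-better) before progression. Confirmation used the same radiologic method repeated at least 4 weeks after the initial response. ORR was CR+PR among all patients dosed at least once. Clinical benefit was CR+PR+SD among dosed patients with a measurable lesion.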

[1] = Plasma pharmacokinetics of LY2940680 and LSN3185556 in patients; type: in vivo, human
Summary of the method: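 Oral dosing was once daily in the morning, 50–600 mg, on 28-day cycles. About 4 mL blood was drawn into EDTA tubes over a 24-h sampling schedule. Parent and metabolite in plasma were quantified by validated LC/MS. Noncompartmental analysis gave Cmax, tmax, AUC0–24, t1/2, Vd/F and CL/F. Accumulation ratio was from AUC0–24, days 1 vs 15, reported as geometric means with %CV.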

[2] = test system: locally advanced/metastatic basal cell carcinoma; test: Tumor response per RECIST 1.1, BCC patients; type: in vivo, human
Summary of the method: as §1

CYP3A4 = CYP3A4 (Homo sapiens, UniProt P08684); test: In vitro metabolism by CYP3A4; type: in vitro ADME; conditions: in vitro data
Sequence of CYP3A4 (P08684 whole entry): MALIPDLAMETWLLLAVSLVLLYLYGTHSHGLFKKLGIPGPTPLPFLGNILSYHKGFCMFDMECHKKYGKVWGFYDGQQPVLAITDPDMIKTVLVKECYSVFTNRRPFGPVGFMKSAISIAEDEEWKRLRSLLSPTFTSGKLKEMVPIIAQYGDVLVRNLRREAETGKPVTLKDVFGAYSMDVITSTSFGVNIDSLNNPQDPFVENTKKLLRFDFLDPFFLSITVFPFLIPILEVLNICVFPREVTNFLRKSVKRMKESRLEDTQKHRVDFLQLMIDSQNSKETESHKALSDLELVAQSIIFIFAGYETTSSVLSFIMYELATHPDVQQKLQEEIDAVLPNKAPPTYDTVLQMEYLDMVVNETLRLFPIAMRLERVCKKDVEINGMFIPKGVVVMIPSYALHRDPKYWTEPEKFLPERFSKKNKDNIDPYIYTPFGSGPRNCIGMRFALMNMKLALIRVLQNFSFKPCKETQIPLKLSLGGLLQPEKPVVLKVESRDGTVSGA

Gli1 mRNA = Gli1 mRNA expression in skin biopsies; type: in vivo, human; conditions: overall, all doses 50-600 mg QD; interquartile range 80.9%−95.7%
Summary of the method: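 Normal skin biopsies taken predose, cycle 1 day 15 and cycle 2 day 1 from patients on oral QD dosing (28-day cycles). Post-dose samples were taken 2 h after dosing in escalation, and 24 h after the cycle 2 day 1 dose in confirmation/expansion. GLI1 was measured by RT-PCR, normalised to RPLP0, and % inhibition was derived by 2−ΔΔCT and summarised by dose level.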

[3] = test system: patients with advanced cancer; test: Phase I safety and tolerability; type: in vivo
human serum albumin = human serum albumin (Homo sapiens, UniProt P02768); test: In vitro binding to human serum albumin; type: in vitro ADME
Sequence of human serum albumin (P02768 25-609): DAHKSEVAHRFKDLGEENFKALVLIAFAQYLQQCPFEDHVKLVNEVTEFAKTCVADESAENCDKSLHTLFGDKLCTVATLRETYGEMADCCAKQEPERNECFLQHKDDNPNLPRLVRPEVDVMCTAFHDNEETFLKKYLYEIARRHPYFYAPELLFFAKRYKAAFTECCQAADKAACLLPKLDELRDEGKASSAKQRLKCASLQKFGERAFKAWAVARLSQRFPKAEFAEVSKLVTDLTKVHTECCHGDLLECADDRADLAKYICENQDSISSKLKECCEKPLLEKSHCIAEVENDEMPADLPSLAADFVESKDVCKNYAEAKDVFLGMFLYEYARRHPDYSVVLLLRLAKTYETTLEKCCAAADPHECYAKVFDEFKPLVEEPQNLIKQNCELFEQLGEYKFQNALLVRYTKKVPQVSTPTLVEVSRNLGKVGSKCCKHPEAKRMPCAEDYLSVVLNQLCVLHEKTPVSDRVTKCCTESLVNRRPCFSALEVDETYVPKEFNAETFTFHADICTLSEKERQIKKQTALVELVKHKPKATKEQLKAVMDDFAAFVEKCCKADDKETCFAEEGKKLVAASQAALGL

[4] = test system: human Smo (hSmo) receptor; conditions: cited from earlier work
[5] = cited from earlier work
advanced BCC = conditions: human, in vivo; cited from earlier work
[6] = at doses above 400 mg; first human dose trial; ref 19−22; cited from earlier work
[7] = BCC, prior Hh therapy including vismodegib and sonidegib

CN(C(=O)c1ccc(F)cc1C(F)(F)F)C1CCN(c2nnc(-c3ccnn3C)c3ccccc23)CC1 [LY2940680, taladegib]
fraction unbound (in vitro): 0.056 | Best response of SD (advanced cancer): 26 (30.9%) patients (%) | Best response of progressive disease (advanced cancer): 24 (28.6%) patients (%) | Confirmed CR (advanced cancer): 5 (5.9%) patients (%) | Confirmed PR (advanced cancer): 16 (19.0%) patients (%) | Patients with a response (advanced cancer): 22 (26.2%) patients (%) | Unconfirmed PR (advanced cancer): 1 (1.2%) patients (%) | Accumulation ratio based on AUC0–24 ([1]; LY2940680, between days 1 and 15, QD, range 0.7−4.8, 39% CV): approximately 2 | Steady state attained ([1]; QD dosing): cycle 2, day 1 | Dose proportionality of Cmax and AUC0–24 ([1]; after multiple doses): did not suggest any large deviation from dose proportionality | Time to reach Cmax ([1]; after single- and multiple-dose oral administrations): approximately 3 hours | PK variability on exposure ([1]; human, in vivo): approximately 70% | Vd/F ([1]; human, plasma, po): 235 L | CL/F (geometric mean) ([1]; oral, 70% CV): 8.2 L/h | Best overall response of CR or PR ([2]; 16 BCC patients requiring dose reductions): 9 (56.3%) patients (%) | Best overall response of CR or PR ([2]; 47 BCC patients): 22 (46.8%) patients (%) | Best response of progressive disease ([2]; 47 BCC patients): 1 patient | Best response of SD ([2]; 47 BCC patients (twenty-one patients)): 44.7% | Best response of non-CR nonprogressive disease ([2]; 47 BCC patients, based on nontarget lesions): 1 patient | Responses in Hh treatment-naïve patients ([2]; BCC): 68.8% | Responses in Hh treatment-naïve patients (responders/patients) ([2]; BCC): 11/16 | Estimated median PFS ([2]; BCC expansion phase (n = 40), 400 mg QD, 95% CI 7.62−17.54): 12.0 months | Estimated response rate ([2]; BCC patients (n = 47), 95% CI 32.1%−61.9%): 46.8% | Disease control rate ([2]; BCC patients, 95% CI 82.5%−98.7%): 93.6% | Responses in patients previously treated with Hh therapy [2, 7]: 35.5% | Responses in patients previously treated with Hh therapy (responders/patients) [2, 7]: 11/31 | Duration of sustained response, single patient ([2]; Hh-inhibitor treatment–naïve locally advanced BCC, 50 mg QD, PR): 8.3 months | Confirmed CR ([2]; number of the 16 BCC patients requiring dose reductions): 3 | Confirmed CR ([2]; number of the 47 BCC patients): 5 | Confirmed PR ([2]; number of the 47 BCC patients): 16 | Unconfirmed PR ([2]; number of the 47 BCC patients): 1 | Fraction metabolized by CYP3A4 (CYP3A4): 100% | Gli1 inhibition in normal skin (median) (Gli1 mRNA): 92.3% | AE resulting in dose reductions: decreased appetite ([3]; human, in vivo): 3 | AE resulting in dose reductions: dysgeusia ([3]; human, in vivo): 3 | AE resulting in dose reductions: fatigue ([3]; human, in vivo): 8 | AE resulting in dose reductions: muscle spasms ([3]; human, in vivo): 8 | AE resulting in dose reductions: nausea ([3]; human, in vivo): 3 | AE resulting in dose reductions: weight decreased ([3]; human, in vivo): 3 | Patients who discontinued treatment because of AE ([3]; human, in vivo): 10 | Patients with SAEs ([3]; human, in vivo): 22 patients | Patients with at least 1 dose reduction ([3]; human, in vivo): 16 patients | Patients with DLTs ([3]; human, in vivo, 1 cycle): 4 patients | DLT observed ([3]; human, in vivo, 22 day): grade 3 hyponatremia | Maximum tolerable dose (MTD) ([3]; oral QD, 3+3 dose escalation 50 to 600 mg): 400 mg | Concentration dependence of binding to human serum albumin (human serum albumin; 1 to 10 μmol/L): no apparent concentration-dependent binding | Predominant plasma-binding protein (human serum albumin; tested with human serum albumin and human α−1-acid glycoprotein): Human serum albumin | Binding to hSmo receptor [4]: competitively inhibits binding of an hSmo agonist

Cc1c(C(=O)Nc2ccc(N3C[C@@H](C)O[C@@H](C)C3)nc2)cccc1-c1ccc(OC(F)(F)F)cc1 [sonidegib]
Bound to plasma protein [5]: over 99% | Efficacy in advanced BCC patients previously treated with vismodegib (advanced BCC): not efficacious | PK linearity [6]: nonlinear PK
